Measurements taken from ChEMBL document CHEMBL5653623 (J Pharmacol Exp Ther, 2015).
pIC50: −log10 of the molar value. Calls of active or inactive are those of the source. The calls are words filed in the database; no cut-off is given here.

Assays:
[1] = biological target: T1, Peroxisome proliferator-activated receptor gamma (Homo sapiens, UniProt P37231); assay: Inhibition of peroxisome proliferator-activated receptors gamma (unknown origin)
T1 sequence (P37231 whole entry): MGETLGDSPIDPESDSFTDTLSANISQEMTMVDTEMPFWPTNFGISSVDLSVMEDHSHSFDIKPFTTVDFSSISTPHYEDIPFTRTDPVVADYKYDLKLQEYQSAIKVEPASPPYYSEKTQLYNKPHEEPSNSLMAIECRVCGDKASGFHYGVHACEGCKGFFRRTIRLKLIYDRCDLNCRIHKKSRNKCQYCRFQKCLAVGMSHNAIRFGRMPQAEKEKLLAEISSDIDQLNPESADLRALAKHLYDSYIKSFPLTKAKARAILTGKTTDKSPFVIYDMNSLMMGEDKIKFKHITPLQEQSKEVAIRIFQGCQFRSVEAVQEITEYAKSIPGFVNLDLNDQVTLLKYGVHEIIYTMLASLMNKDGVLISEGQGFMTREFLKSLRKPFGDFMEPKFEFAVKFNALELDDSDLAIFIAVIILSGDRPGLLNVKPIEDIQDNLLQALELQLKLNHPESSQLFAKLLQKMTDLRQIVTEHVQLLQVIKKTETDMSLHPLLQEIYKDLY
In short: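 Radioligand binding selectivity screen was run at 10 μM, mean of three determinations. Where inhibition exceeded 50%, full concentration-displacement curves were run in triplicate and IC50 was obtained by nonlinear least-squares regression.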

Mus musculus = assay: Effect on histological changes in 20 weeks old MitoPark mouse lung assessed as slight enlargement of alveolar epithelial cells at 30 mg/kg/day administered for 15 weeks by hematoxylin and eosin staining based microscopic analysis; format: functional, organism-based
In short: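 MitoPark mice were fed diet targeting 30 mg/kg/day or vehicle for 15 weeks and euthanized at 20 weeks of age (n=5/group). Kidney and lung were fixed in 10% neutral buffered formalin, paraffin-embedded, sectioned at 5 µm, H&E-stained and examined microscopically.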

[2] = Oral biavailability in C57Bl/6 mouse at 10 mg/kg measured after 480 mins by LC-MS/MS analysis; format: ADME, organism-based; conditions: in vivo
In short: (§1)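 Male C57Bl/6 mice (20-25 g) given a single IV dose (2 mg/kg) or oral dose (10 mg/kg). Blood was sampled at 5, 15, 30, 60, 120, 240, 360 and 480 min and plasma prepared by centrifugation. Plasma drug levels were measured by LC/MS/MS. Values are mean (CV%), N=3.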

[3] = MRT in C57Bl/6 mouse at 2 mg/kg, iv measured after 480 mins by LC-MS/MS analysis; format: ADME, organism-based; conditions: in vivo; in short: as §1
[4] = Unbound plasma concentration in C57Bl/6 mouse administered for 11 days; format: ADME, cell-free; conditions: 264 h, dose 3-100 mg/kg, time 11 day
In short: (§2)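 Male C57Bl/6 mice, singly housed on a reversed 12 h light cycle, were fed diet formulated to give 3, 10, 30, 60 or 120 mg/kg/day (assumes 3 g/day intake) or untreated diet for 11 days. Body weight and food intake were monitored. Spontaneous locomotion and rearing were recorded over 60 min. On day 11, mice were euthanized 4, 8 or 24 h after dark onset and plasma and brain drug levels measured; n = 5 per group.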

[5] = biological target: T2, Mitogen-activated protein kinase kinase kinase 5 (Homo sapiens, UniProt Q99683); assay: Inhibition of MAP3K5 (unknown origin)
T2 sequence (Q99683 whole entry): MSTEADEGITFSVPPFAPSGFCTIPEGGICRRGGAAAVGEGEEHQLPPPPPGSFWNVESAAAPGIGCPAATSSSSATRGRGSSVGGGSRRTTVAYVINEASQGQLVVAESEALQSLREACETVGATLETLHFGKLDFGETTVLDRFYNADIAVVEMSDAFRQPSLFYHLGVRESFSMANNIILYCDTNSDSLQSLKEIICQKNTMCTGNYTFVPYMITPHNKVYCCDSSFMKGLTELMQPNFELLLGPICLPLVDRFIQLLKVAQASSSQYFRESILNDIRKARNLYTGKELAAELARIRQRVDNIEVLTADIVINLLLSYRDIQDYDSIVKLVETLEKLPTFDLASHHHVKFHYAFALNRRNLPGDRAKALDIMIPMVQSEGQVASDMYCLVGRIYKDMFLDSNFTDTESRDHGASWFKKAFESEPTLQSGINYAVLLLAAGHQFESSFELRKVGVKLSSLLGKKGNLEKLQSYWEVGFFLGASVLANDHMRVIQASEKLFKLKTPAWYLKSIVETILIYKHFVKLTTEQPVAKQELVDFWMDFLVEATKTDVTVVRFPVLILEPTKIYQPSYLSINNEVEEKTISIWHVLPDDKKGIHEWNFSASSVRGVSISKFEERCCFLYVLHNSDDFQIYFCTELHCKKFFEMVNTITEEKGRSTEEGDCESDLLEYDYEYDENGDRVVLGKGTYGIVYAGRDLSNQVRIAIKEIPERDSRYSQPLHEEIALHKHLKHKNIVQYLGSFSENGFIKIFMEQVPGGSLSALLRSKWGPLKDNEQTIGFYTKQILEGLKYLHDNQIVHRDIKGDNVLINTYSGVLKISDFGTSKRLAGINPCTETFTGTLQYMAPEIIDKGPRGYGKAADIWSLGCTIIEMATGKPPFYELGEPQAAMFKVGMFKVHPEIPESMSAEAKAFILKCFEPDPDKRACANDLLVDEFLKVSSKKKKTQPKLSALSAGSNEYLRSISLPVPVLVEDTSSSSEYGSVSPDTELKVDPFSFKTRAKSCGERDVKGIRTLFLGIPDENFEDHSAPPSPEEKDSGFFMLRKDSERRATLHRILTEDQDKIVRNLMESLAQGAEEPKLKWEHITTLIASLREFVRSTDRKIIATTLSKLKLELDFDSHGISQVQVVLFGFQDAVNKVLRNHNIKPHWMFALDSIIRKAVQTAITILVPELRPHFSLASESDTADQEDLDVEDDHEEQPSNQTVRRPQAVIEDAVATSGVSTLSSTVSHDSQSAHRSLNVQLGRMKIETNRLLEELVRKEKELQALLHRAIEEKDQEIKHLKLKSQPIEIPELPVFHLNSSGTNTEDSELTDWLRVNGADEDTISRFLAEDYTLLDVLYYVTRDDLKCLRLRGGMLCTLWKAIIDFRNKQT

[6] = AUC in C57Bl/6 mouse at 10 mg/kg, po measured after 480 mins by LC-MS/MS analysis; format: ADME, organism-based; conditions: in vivo; in short: as §1
[7] = Toxicity in C57Bl/6 mouse assessed as change in body weight measured after 11 days; conditions: in vivo, 264 h, time 11 day; in short: as §2
[8] = biological target: Leucine-rich repeat serine/threonine-protein kinase 2 (Mus musculus) (UniProt Q5S006); assay: In vivo inhibition of LRRK2 in C57Bl/6 mouse brain assessed as decrease in pSer935 LRRK2 at 10 to 100 mg/kg, po measured after 1 hr by Western blotting analysis relative to control; format: functional, organism-based; conditions: dose 10-100 mg/kg
In short: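 Male C57Bl/6 mice, 20-25 g. Single oral dose of 1-100 mg/kg suspended in 30% Captisol (10 mL/kg), or vehicle, given 1 h before CO2 euthanasia. Cortex frozen on dry ice and pSer935 LRRK2 read by Western blot. n = 5 per group.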

[9] = biological target: Dual specificity protein kinase CLK4 (Homo sapiens, UniProt Q9HAZ1); assay: Inhibition of CLK4 (unknown origin)
Dual specificity protein kinase CLK4, sequence (Q9HAZ1 whole entry): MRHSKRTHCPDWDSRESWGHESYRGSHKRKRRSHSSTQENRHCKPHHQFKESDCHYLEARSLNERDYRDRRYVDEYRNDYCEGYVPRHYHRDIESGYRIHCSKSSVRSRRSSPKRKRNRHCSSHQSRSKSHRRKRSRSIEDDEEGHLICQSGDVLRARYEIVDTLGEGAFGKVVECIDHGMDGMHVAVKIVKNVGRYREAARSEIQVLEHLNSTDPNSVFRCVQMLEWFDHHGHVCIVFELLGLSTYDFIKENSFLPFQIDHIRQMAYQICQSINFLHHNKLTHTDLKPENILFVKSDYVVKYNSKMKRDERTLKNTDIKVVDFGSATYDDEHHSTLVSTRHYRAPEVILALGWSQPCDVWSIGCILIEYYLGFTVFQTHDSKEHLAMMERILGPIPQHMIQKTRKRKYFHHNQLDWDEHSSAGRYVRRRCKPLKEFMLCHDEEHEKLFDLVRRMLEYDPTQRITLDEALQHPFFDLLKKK

Leucine-rich repeat serine/threonine-protein kinase 2 (Mus musculus), sequence (Q5S006 whole entry): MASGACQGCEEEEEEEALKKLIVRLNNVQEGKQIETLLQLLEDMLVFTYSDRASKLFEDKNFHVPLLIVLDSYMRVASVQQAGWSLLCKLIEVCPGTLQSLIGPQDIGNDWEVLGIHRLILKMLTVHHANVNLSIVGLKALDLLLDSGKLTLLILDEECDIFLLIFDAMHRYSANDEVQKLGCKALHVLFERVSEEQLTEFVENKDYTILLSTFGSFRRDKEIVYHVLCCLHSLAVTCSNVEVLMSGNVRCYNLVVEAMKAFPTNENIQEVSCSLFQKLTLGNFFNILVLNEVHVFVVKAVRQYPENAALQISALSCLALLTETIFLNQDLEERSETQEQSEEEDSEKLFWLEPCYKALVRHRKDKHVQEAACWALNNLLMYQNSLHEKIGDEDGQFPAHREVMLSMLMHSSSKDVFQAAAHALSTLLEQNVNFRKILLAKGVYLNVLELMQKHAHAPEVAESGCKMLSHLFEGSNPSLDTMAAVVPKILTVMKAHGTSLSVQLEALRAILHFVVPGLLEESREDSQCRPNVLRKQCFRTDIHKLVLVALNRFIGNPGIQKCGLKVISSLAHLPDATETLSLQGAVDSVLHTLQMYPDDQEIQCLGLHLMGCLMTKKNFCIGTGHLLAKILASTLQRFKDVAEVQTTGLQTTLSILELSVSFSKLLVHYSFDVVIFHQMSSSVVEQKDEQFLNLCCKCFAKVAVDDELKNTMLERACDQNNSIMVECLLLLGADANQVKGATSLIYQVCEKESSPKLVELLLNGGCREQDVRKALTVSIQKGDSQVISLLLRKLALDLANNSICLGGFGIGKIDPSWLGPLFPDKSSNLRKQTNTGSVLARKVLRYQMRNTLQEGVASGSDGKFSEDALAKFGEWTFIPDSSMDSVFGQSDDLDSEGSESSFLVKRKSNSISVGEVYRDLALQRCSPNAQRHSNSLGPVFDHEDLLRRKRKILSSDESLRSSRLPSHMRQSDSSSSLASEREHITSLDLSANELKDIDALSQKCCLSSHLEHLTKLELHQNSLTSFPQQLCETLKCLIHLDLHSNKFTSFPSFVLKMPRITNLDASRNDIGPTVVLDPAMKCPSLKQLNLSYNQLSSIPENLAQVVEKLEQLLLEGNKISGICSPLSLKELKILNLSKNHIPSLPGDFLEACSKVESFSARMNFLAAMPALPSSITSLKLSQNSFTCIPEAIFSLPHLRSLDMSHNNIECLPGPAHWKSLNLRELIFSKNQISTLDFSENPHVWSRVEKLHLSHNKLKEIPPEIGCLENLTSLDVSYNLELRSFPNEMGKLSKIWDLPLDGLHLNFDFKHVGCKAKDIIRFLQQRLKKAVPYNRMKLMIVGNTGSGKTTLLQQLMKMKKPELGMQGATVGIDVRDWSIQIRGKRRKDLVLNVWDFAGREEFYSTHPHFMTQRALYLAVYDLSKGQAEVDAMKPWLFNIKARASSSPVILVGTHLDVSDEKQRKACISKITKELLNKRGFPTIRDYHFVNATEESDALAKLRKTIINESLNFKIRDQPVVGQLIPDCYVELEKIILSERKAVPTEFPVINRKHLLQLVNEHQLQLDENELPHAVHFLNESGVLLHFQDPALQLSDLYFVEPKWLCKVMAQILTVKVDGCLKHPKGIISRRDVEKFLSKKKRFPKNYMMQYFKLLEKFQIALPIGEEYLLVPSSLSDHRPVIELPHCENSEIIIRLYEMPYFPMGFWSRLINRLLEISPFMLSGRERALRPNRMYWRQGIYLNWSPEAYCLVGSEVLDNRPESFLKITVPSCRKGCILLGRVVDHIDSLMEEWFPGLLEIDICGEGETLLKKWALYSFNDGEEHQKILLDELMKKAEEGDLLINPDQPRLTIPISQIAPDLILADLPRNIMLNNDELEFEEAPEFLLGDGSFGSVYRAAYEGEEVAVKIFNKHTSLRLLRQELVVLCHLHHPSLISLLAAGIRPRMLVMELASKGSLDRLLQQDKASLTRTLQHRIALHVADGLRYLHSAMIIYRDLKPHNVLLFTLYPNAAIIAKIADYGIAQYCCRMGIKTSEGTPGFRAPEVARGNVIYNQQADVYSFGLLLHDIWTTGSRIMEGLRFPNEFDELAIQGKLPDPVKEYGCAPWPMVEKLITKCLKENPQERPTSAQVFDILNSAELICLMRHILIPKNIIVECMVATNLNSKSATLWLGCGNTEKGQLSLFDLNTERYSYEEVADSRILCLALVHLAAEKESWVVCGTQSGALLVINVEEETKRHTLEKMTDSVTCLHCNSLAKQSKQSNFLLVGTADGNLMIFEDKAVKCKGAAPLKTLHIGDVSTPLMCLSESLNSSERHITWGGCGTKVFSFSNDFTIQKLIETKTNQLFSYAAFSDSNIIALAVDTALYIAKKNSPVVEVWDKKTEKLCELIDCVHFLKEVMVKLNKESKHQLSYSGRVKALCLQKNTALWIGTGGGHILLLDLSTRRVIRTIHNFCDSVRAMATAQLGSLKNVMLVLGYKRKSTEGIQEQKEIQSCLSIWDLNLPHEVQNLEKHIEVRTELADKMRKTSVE

- pIC50 [1]: 5.19
- bioavailability [2]: 45%
- MRT [3]: 2.7 h
- Drug uptake(free) [4]: Dose-Dependent Effect
- pIC50 [5]: 6.37
- AUC at 8 h [6]: 1.5 µM·h
- inhibition [8]: > 90%
- pIC50 [9]: 6.65
Compound: C[C@@H]1CN(c2cc(-c3n[nH]c4ccc(OC5(C)CC5)cc34)ncn2)C[C@H](C)O1 [MLi-2]
- Activity (Mus musculus): Active
- Activity [7]: Non-Toxic
